MBD2 inh: inhibitors of MBD2 binding to methylated DNA, primary screen, biochemical, TR-FRET, DNA-binding domain, human; inhibition, % at 4.4 µM; MBD2 binding to methylated oligonucleotide; hit rate 0.31% among 370,000; in the data active = inhibition above about 13%
LEDGF integ inh: blockers of LEDGF/p75-dependent integrase strand transfer – biochemical, TR-FRET, high throughput, primary screen; HIV-1 integrase (with human LEDGF/p75); TR-FRET IN-LEDGF/p75 DNA integration, Eu/Cy5; inhibition, % at 3.7 µM; hit rate 0.64% among 370,000;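 active = inhibition above the screen-wide mean plus 3 SD, cut at about 13% in these data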;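 also: signal is the Cy5 over europium emission ratio at 671 and 618 nm; 0% = plate median of compound wells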
SIAE inh: human SIAE inhibitors, primary screen, biochemical, fluorescence polarization, FP-Rh probe, 1536-well HTS | AID 1053197, 2014 | inhibition, % at 9.66 µM | SIAE FP-Rh probe binding | Sialate O-acetylesterase (Homo sapiens), Q9HAT2 | hit rate 0.69% among 370,000;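 active = inhibition above a cutoff: mean of compounds within the control limits plus 3 SD of those, cut at about 17% in these data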;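 also: 0% = plate median of compound wells and 100% = probe without SIAE protein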
PRMT1 FP inh: PRMT1 methyltransferase inhibitors, primary screen, biochemical, fluorescence polarization; Protein arginine N-methyltransferase 1 (Homo sapiens), Q99873; recombinant PRMT1, activity-based probe fluorescence polarization; inhibition, % at 2.79 µM; hit rate 1.3% among 370,000;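 active = inhibition above about 21% made by adding two undisclosed values, limit read from the data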
Target sequence (Q99873 whole entry, looked up): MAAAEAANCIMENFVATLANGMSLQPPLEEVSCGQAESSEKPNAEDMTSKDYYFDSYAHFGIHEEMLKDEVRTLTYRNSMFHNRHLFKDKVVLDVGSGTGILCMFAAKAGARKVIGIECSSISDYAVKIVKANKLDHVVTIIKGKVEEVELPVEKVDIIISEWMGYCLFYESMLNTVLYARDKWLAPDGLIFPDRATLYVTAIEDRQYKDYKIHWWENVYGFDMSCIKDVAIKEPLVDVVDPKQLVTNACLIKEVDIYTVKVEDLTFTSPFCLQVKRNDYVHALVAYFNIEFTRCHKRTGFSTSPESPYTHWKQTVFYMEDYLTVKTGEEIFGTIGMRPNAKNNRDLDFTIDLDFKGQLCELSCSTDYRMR
UHRF1 binding: UHRF1 methylated DNA binding inhibitors, primary screen, counter-screen for MBD2 inhibitor project, biochemical, TR-FRET, human UHRF1, single concentration | E3 ubiquitin-protein ligase UHRF1 (Homo sapiens), Q96T88 | UHRF1 binding to methylated oligo | inhibition, % at 4.4 µM | hit rate 0.75% among 370,000; in the data active = inhibition above about 21%;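 also: UHRF1 SRA domain binding a hemimethylated CpG hairpin DNA probe; 0% = median of test compound wells and 100% = reference inhibitor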
TDP2 inh: human TDP2 enzyme inhibitors, primary screen, biochemical, epi absorbance, recombinant enzyme. Tyrosyl-DNA phosphodiesterase 2 (Homo sapiens), O95551. T5PNP hydrolysis, p-nitrophenol absorbance 415 nm. inhibition, % at 12.8 µM. hit rate 0.34% among 370,000;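 active = inhibition above the mean of all tested compounds plus 3 SD, set per campaign, cut at about 25% in these data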;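 also: 0% = DMSO with enzyme and 100% = buffer with substrate but no TDP2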
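Test system: Human TDP2 enzyme | Reagent: 5 mM T5PNP | Compound dosing: 12.8 µM single point, 1% DMSO | Incubation: Enzyme reaction with compound for 2 h at 37 °C | Technique: p-Nitrophenol epi absorbance | Read-out: % inhibition relative to enzyme-containing and enzyme-free wells | Benchmarks: High control without enzyme, low control DMSO plus TDP2 | Replicates: Singlicate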
PRMT1 inh conf: PRMT1 methyltransferase inhibitors, confirmation, biochemical, fluorescence polarization, triplicate | shares compounds with PRMT1 FP inh | recombinant His-PRMT1, activity-based probe fluorescence polarization | inhibition, % at 2.79 µM | hit rate 42% among 3,300 | AID 687036, 2013;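 active = mean inhibition across replicates above the hit cutoff derived for the earlier primary screen, cut at about 22% in these data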
* hit, by the source's call; . = no result shown. A selection: hits, their analogues and other compounds. The true share with any hit is near 3.3%.

SMILES	MBD2 inh	LEDGF integ inh	SIAE inh	PRMT1 FP inh	UHRF1 binding	TDP2 inh	PRMT1 inh conf
O=C(O)COc1ccccc1/C=N/NC(=O)c1cc(-c2ccc(F)cc2)nc2ccccc12	1	-1	-8	2	-2	-1	.
COc1cccc(NC(=O)CSc2nc3c(sc4ccccc43)c(=O)n2CCN(C)C)c1	1	-7	1	68*	2	-6	68*
O=C(NCCCc1ccccc1)[C@H](CO)NC1(C(=O)NCCc2c[nH]c3ccccc23)CCCCC1	2	1	7	3	3	-6	.
CCc1ccc(NC(=O)c2nc(S(=O)(=O)Cc3ccccc3)ncc2Cl)cc1	6	-2	-9	31*	0	2	26*
COc1cccc(N2C(=O)CC(N3CCC(c4nc5ccccc5[nH]4)CC3)C2=O)c1 (stereo not given)	6	-4	1	60*	2	-9	0
O=C(CC(Sc1ccccc1)c1cccs1)c1ccco1 (stereo not given)	-1	0	-5	80*	-2	-4	83*
C=CCN1C(=O)[C@H](CC(=O)NCCC(C)C)[C@@]2(C(=O)OCC)CCCC=C12	-4	1	1	-6	-2	10	.
COC(=O)c1c(N2C(=O)CC(Sc3ccccc3C(=O)O)C2=O)sc2c1CCCC2 (stereo not given)	-6	-4	-2	55*	4	-1	48*
Cc1nc2ccc(NC(=O)c3cc(F)cc(F)c3)cc2c(=O)[nH]1	0	-2	-1	4	-1	0	.
CN(CCc1ccccc1)C(=O)c1ccc(NC(=O)Cc2cccc(NC(=O)C3CCN(C(=O)C4CCCCC4)CC3)c2)cc1	-5	3	-8	-3	-2	-11	.
Cc1nnc(N=c2ssnc2Cl)o1	3	2	10	49*	-6	12	70*
CCCOc1ccccc1NC(=O)/C=C/C(N)=O	7	-4	-4	59*	16	-8	36*
Cc1cc(C)cc(N(CC(=O)NC2CCC(C)CC2)S(=O)(=O)c2ccc(Cl)s2)c1 (stereo not given)	0	-1	2	-1	1	4	.
C[C@@H]1ON(C)[C@H]2C[C@H]3c4[nH]c5c(-c6ccc7c(c6)OCO7)cccc5c4CCN3C(=O)[C@@H]12	-1	1	-2	-2	0	-11	.
O=C(Cc1ccc(S(=O)(=O)N2CCOCC2)s1)NCC(=O)Nc1ccccc1Br	7	-2	4	-1	4	-4	.
Cn1ccc2cc(S(=O)(=O)N3CCN(S(=O)(=O)c4c(F)cccc4F)CC3)ccc21	8	-1	5	-1	-2	5	.
O=[N+]([O-])c1ccc(NN=Cc2cccc(O)c2)nc1	-2	-4	-2	0	-1	-1	.
O=C1NC(=Nc2ccc(Cl)cc2)/C(=C/c2ccco2)S1	2	4	2	14	0	8	.
C[C@H](O)[C@@H]1CN2CCc3c([nH]c4ccccc34)[C@@H]2C[C@@H]1N(C)C(=S)NCCc1ccccc1	-5	1	2	49*	-11	-12	11
N#Cc1c(-c2ccco2)nc(SCC(=O)Nc2cccc(Cl)c2)[nH]c1=O	5	2	-28	46*	4	8	11
CC(Sc1nc(N2CCOCC2)c2c(c1C#N)CC(C)(C)OC2)C(=O)O (stereo not given)	-6	8	7	-2	-2	-13	.
CCS(=O)(=O)c1ncc(Cl)c(C(=O)Nc2ccc(S(=O)(=O)N3CCC(C)CC3)cc2)n1	5	-3	-4	31*	4	-15	14
CCOC(=O)[C@]12CCCC=C1N(CCCOC)C(=O)[C@@H]2CC(=O)NCCCN1CCCC1=O	0	2	-2	-3	4	1	.
